Measured values published in ChEMBL document CHEMBL4665761, “Optimizing the Benefit/Risk of Acetyl-CoA Carboxylase Inhibitors through Liver Targeting” (J Med Chem, 2020).
pIC50: −log10 of the molar value.

Key:
[1] = AUC (0 to 24 hrs) in Wistar-Hannover rat plasma at 4 mg/kg, po and measured up to 24 hrs by LC/MS-MS analysis; format: ADME, organism-based; set-up: route oral, dose 4 mg/kg, time <=24
In short: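 Male Wistar-Hannover rats (240–350 g), housed singly after 1 week of acclimation, were dosed orally. AUC0–24 came from plasma concentration–time data by the linear trapezoidal rule, averaged for n = 2. Lower detection limit was 1 ng/mL.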

[2] = AUC (0 to 24 hrs) in Wistar-Hannover rat plasma at 1 mg/kg, iv and measured up to 24 hrs by LC/MS-MS analysis; format: ADME, organism-based; set-up: route intravenous, dose 1 mg/kg, time <=24
In short: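 Male Wistar-Hannover rats (240–350 g) with jugular vein cannulas were given 1 mg/kg IV at 2 mL/kg. Vehicle, depending on compound, was 10% DMSO/90% of 20% sulfobutylether-β-cyclodextrin in water or 10% DMSO/30% PEG400/60% water. AUC0–24 came from plasma concentration–time data by the linear trapezoidal rule, averaged for n = 2. Lower detection limit was 1 ng/mL.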

[3] = Half life in Wistar-Hannover rat plasma at 1 mg/kg, iv and measured up to 24 hrs by LC/MS-MS analysis; format: ADME, organism-based
In short: (§1)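 Male Wistar-Hannover rats (240–350 g) with jugular vein cannulas, dosed 1 mg/kg IV (2 mL/kg) or PO. IV vehicle was 10% DMSO/90% of 20% sulfobutylether-β-cyclodextrin in water, or 10% DMSO/30% PEG400/60% water. Plasma was analysed by LC-MS/MS. Parameters come from plasma concentration–time data, n = 2: Cmax observed directly, AUC0-24 by the linear trapezoidal rule, CL = IV dose/AUC, Vss = dose/(AUC × elimination rate constant).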

[4] = Apparent volume of distribution at steady state in Wistar-Hannover rat plasma at 1 mg/kg, iv and measured up to 24 hrs by LC/MS-MS analysis; format: ADME, organism-based; details: read-out: Vdss(app); in short: as §1
[5] = Clearance in Wistar-Hannover rat plasma at 1 mg/kg, iv and measured up to 24 hrs by LC/MS-MS analysis; format: ADME, organism-based; in short: as §1
[6] = Drug uptake in Wistar-Hannover rat liver at 30 mg/kg, po after 6 hrs by LC/MS-MS analysis; format: ADME, organism-based; details: read-out: Drug uptake
In short: (§2)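 Male Wistar-Hannover rats, n = 2 or 3, given an oral suspension in 0.5% methyl cellulose with 0.1% Tween 80; one compound was dosed as the HCl salt. Total plasma and liver concentrations were measured 6 h post-dose. Kp = liver/plasma total concentration. Kpu,u uses fu values from equilibrium dialysis.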

[7] = Metabolic intrinsic clearance in human hepatocytes assessed per million cells incubated for 2 hrs; format: ADME, cell-based, Hepatocyte; details: read-out: CLH
In short: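 Cryopreserved human hepatocytes incubated for 2 h. In vitro half-lives scaled to intrinsic clearance, expressed per 10^6 cells.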

[8] = Octanol-water partition coefficient, logD of compound at pH 7.4 at 0.5 to 2 mg incubated for 1 hr by HPLC based shake-flask method; format: physicochemical; details: dose 0.5-2 mg
In short: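 Shake-flask octanol/water partition at pH 7.4.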

[9] = Apparent permeability in MCDKII-LE cells at 2 uM incubated for 30 mins; format: ADME, cell-based, Canis lupus familiaris, MDCKII-LE; details: dog, MDCK
In short: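 MDCK-LE (low-efflux) cell monolayers with a 30 min pre-incubation. Read-out is apparent passive permeability (Papp, 10^-6 cm/s).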

Acetyl-CoA carboxylase 2 = Acetyl-CoA carboxylase 2 (Homo sapiens, UniProt O00763); test: Inhibition of recombinant human ACC2 using acetyl coA as substrate incubated for 1 hr by transcreener fluorescence polarization assay
Acetyl-CoA carboxylase 2, sequence (O00763 whole entry): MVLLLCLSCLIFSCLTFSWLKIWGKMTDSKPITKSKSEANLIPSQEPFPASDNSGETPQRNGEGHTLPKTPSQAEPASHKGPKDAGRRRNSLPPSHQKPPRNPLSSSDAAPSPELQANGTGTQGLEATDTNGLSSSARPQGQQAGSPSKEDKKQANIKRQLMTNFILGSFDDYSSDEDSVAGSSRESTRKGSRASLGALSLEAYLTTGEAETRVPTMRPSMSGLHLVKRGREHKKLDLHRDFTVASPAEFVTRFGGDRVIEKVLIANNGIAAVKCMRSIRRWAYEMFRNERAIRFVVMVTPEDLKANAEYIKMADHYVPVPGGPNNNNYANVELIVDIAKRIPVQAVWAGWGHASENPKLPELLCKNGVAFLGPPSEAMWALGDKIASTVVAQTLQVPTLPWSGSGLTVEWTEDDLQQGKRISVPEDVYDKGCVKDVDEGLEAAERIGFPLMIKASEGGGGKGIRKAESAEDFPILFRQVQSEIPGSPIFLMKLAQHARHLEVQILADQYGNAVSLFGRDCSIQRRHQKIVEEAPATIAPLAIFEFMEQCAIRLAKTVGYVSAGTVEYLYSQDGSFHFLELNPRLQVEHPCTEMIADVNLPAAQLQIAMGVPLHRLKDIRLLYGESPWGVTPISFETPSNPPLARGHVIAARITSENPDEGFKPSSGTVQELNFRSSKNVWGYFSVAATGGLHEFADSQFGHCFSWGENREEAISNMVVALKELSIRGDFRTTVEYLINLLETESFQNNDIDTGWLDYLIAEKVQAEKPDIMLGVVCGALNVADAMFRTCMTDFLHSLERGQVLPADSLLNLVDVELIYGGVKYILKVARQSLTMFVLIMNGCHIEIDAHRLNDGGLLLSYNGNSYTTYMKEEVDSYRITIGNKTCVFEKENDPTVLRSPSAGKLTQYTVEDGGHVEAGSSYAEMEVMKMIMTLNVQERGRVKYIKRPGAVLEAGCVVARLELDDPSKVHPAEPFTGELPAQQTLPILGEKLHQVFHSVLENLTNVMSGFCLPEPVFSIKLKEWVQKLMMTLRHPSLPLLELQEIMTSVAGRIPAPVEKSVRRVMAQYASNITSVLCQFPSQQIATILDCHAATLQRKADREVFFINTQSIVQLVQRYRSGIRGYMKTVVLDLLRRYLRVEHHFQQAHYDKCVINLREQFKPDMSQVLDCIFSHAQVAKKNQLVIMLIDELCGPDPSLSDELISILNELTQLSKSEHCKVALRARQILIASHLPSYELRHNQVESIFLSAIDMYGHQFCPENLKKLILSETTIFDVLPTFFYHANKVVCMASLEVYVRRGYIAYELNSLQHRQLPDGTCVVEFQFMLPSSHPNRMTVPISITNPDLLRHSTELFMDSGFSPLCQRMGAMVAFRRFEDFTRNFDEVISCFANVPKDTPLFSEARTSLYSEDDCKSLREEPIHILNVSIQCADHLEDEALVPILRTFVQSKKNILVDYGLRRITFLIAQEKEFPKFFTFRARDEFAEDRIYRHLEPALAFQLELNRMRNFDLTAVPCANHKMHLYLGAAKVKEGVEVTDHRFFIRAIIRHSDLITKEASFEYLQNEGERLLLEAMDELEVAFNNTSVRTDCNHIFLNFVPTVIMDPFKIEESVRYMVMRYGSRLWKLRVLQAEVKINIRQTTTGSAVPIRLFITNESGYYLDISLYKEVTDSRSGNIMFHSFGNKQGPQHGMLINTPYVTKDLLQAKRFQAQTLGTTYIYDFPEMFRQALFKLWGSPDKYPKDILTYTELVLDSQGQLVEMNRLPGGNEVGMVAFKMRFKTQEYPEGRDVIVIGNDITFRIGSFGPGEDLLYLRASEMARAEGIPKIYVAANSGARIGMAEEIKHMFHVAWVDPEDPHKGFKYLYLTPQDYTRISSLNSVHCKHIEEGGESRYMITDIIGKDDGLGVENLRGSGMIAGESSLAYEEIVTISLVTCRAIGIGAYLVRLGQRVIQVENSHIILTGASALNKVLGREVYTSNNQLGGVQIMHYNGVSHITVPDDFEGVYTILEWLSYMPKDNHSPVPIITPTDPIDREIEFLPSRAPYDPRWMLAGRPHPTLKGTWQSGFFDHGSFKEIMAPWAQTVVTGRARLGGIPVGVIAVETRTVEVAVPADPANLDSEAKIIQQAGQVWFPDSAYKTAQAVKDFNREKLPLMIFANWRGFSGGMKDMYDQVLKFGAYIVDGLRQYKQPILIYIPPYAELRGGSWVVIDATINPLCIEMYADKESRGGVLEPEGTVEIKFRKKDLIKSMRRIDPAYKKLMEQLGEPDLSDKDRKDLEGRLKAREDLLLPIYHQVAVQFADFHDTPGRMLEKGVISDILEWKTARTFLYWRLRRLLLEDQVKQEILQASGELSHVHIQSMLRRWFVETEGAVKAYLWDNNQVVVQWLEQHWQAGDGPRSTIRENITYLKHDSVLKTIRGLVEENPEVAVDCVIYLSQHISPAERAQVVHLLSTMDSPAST
In short: (§3)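 Recombinant human enzyme, Transcreener assay run per an earlier protocol. IC50 is the geometric mean of at least three replicates, also given as pIC50 ± SD.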

Acetyl-CoA carboxylase 1 [10] = biological target: T1, Acetyl-CoA carboxylase 1 (Homo sapiens, UniProt Q13085); test: Inhibition of recombinant human ACC1 using acetyl coA as substrate incubated for 1 hr by transcreener fluorescence polarization assay; in short: as §3
[11] = Ratio of drug uptake in Wistar-Hannover rat liver to plasma at 30 mg/kg, po after 6 hrs by LC/MS-MS analysis; format: ADME, organism-based; details: liver and plasma
In short: (§4)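 Male Wistar-Hannover rats (n = 2 or 3) dosed orally as a suspension in 0.5% methyl cellulose with 0.1% Tween 80. Plasma and liver sampled 6 h post-dose. Kp is total liver/plasma; Kpu,u uses unbound fractions from equilibrium dialysis of plasma and liver.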

[12] = Fraction unbound in rat liver by equilibrium dialysis method
Rattus norvegicus = species on record: Rattus norvegicus; test: Fraction unbound in rat plasma by equilibrium dialysis method
[13] = Toxicity in cynomolgus monkey assessed as reduction in platelet count at 3 to 10 mg/kg, po after 14 days; format: organism-based, Macaca fascicularis; details: in vivo, 336 h, dose 3-10 mg/kg, time 14 day
[14] = Genotoxicity in Salmonella typhimurium TA1535 by Ames test; format: toxicity; details: salmonella enterica subsp. enterica serovar typhimurium
In short: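 Ames test in Salmonella strains TA98, TA100, TA1535 and TA1537, run with and without aroclor-induced rat liver S9 plus NADPH.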

[15] = biological target: Solute carrier organic anion transporter family member 1B1 (Homo sapiens, UniProt Q9Y6L6); test: Inhibition of human OATP1B1 expressed in HEK293 cells n presence of rosuvastatin; format: cell-based
Solute carrier organic anion transporter family member 1B1, sequence (Q9Y6L6 whole entry): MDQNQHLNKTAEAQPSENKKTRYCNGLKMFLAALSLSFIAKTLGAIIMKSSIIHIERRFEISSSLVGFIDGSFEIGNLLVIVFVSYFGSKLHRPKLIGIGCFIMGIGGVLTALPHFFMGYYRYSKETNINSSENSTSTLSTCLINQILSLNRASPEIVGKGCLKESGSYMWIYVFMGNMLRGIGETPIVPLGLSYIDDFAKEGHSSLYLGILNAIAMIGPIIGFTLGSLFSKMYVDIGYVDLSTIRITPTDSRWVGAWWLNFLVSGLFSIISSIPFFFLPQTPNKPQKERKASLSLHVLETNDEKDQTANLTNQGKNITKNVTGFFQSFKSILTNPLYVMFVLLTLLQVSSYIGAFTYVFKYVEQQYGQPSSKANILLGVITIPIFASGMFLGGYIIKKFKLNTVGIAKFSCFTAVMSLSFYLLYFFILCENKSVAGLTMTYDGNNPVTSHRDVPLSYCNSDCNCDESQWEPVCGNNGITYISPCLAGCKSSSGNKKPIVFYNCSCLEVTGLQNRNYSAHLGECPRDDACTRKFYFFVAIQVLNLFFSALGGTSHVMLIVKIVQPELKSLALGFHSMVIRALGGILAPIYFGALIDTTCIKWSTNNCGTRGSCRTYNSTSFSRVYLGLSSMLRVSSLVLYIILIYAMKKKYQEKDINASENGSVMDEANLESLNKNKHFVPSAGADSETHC

[16] = biological target: UDP-glucuronosyltransferase 1A9 (Homo sapiens, UniProt O60656); test: Inhibition of UGT1A9 in human liver microsomes incubated for 30 mins in presence of UDPGA by LC-MS/MS analysis; format: ADME
UDP-glucuronosyltransferase 1A9, sequence (O60656 whole entry): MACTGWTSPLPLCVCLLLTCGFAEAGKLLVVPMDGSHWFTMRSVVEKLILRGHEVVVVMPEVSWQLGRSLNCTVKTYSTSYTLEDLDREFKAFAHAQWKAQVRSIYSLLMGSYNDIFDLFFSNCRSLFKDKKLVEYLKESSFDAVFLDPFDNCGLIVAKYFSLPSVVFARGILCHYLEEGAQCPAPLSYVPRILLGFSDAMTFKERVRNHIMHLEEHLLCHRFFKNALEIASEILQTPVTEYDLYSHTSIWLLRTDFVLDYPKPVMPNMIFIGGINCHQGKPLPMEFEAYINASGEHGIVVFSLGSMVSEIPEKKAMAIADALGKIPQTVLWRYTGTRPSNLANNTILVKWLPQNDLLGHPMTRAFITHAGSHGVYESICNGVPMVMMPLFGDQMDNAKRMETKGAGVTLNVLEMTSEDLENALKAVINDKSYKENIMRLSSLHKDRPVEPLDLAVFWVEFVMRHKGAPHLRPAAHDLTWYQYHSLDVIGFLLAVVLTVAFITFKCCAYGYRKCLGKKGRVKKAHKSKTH

Cytochrome P450 2B6 = Cytochrome P450 2B6 (Homo sapiens, UniProt P20813); test: inhibition of CYP2B6 in human liver microsomes; format: ADME
Cytochrome P450 2B6, sequence (P20813 whole entry): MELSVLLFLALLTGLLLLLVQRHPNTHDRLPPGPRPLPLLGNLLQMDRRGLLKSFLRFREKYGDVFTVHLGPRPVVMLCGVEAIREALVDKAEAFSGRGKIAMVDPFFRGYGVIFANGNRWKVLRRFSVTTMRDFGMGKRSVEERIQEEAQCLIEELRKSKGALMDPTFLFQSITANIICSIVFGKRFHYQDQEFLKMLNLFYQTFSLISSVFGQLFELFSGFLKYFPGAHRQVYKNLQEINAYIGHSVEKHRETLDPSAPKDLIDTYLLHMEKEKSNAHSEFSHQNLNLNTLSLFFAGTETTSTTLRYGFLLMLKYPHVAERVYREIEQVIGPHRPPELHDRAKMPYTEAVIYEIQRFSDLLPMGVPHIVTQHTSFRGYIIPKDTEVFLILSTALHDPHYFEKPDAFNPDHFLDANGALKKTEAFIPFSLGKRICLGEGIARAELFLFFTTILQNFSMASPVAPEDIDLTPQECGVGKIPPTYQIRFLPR

Acetyl-CoA carboxylase 1 [17] = biological target: T1, Acetyl-CoA carboxylase 1; test: Uncompetitive inhibition of human ACC1 incubated for 15 mins in presence of ATP by Line weaver-Burk plot analysis
In short: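 Radioenzymatic assay with purified ACC isozymes, measuring [14C]-bicarbonate incorporation into [14C]-malonyl-CoA. Mode of inhibition taken from substrate concentration-dependence experiments varying ATP or carbonate. IC50 dose-response run at saturating ATP.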

[18] = Drug recovery in bile duct-cannulated Wistar-Hannover rat bile at 1 mg/kg, iv and measured up to 24 hrs by LC/MS-MS analysis; format: ADME, organism-based; details: read-out: Drug recovery
In short: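 Rats received a 1 mg/kg IV dose. Bile was pooled over 0–24 h and analysed for unchanged parent.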

[19] = AUC (0 to 24 hrs) in cynomolgus monkey plasma at 1 mg/kg, iv and measured up to 72 hrs by LC/MS-MS analysis; format: ADME, organism-based, Macaca fascicularis; set-up: route intravenous, dose 1 mg/kg, time <=72
In short: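 Cynomolgus monkeys received an IV solution of the tris salt in 2% N-methylpyrrolidone and 98% sulfobutylether-β-cyclodextrin (12.5%) in 50 mM TRIS buffer, pH 8.0. AUC0–24 came from plasma concentration–time data by the linear trapezoidal rule, averaged for n = 2.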

[20] = Drug uptake in Wistar-Hannover rat liver at 10 mg/kg, po after 6 hrs by LC/MS-MS analysis; format: ADME, organism-based; details: read-out: Drug uptake; in short: as §2
[21] = Ratio of drug uptake in Wistar-Hannover rat liver to plasma at 10 mg/kg, po after 6 hrs by LC/MS-MS analysis; format: ADME, organism-based; details: liver and plasma; in short: as §4
[22] = Fraction unbound in monkey liver by equilibrium dialysis method; format: ADME, tissue-based, Macaca mulatta; details: rhesus monkey
In short: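 Fraction unbound in plasma and liver tissue was determined by equilibrium dialysis.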

AUC(0-t) [2] [ng·h/mL]	half-life [3] [h]	Vd [4] [L/kg]	clearance [5] [mL/min/kg]	hepatocyte CLint [7] [µL/min/1e6 cells]	logD at 1 h [8]	Papp at 0.5 h, 2 µM [9] [×10⁻⁶ cm/s]	pIC50 (Acetyl-CoA carboxylase 2)	pIC50 (Acetyl-CoA carboxylase 1 [10])	fraction unbound [12]	fraction unbound (Rattus norvegicus)	SMILES	further results
299	3.5	4.1	54.5	< 3	0.5	2	7.89	7.66	0.07	0.17	COc1cc(C(=O)N2CCC3(CC2)CC(=O)c2nn(C(C)(C)C)cc2O3)cc(-c2ccc(C(=O)O)cc2)n1	AUC(0-t) [1]: 322 ng·h/mL; concentration at 6 h [6]: 38100 ng/mL; Kp at 6 h [11]: 914
965	8.6	7.2	16	< 3	1.1	14	7.59	7.48	0.066	0.0392	COc1cc(C(=O)N2CCC3(CC2)CC(=O)c2c(cnn2C(C)C)C3)cc(-c2ccc(C(=O)O)cc2)n1 [CLESACOSTAT]	Activity [13]: Non-Toxic; Activity [14]: Non-Toxic; pIC50 [15]: 4.93; pIC50 [16]: < 4.70; pIC50 (Cytochrome P450 2B6): < 4.30; pIC50 (Acetyl-CoA carboxylase 1 [17]): 7.91; dose excreted at 24 h [18]: 12%; AUC(0-t) [19]: 14000 ng·h/mL; concentration at 6 h [20]: 24600 ng/mL; Kp at 6 h [21]: 78; fraction unbound [22]: 0.15
